Results: ChEMBL document CHEMBL1153848, “Design and synthesis of azolopyrimidoquinolines, pyrimidoquinazolines as anti-oxidant, anti-inflammatory and analgesic activities” (2009)
The source made the active and inactive calls.

How the values were obtained:
[1] = Antioxidant activity assessed as ABTS radical scavenging activity at 2 mM; assay type: functional
Procedure, shortened: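 ABTS radical scavenging, read as the fall in colour absorbance after MeOH/phosphate buffer (1:1) is added. % inhibition = (A_control − A_test)/A_control × 100. The negative control uses MeOH/phosphate buffer (1:1) in place of compound, the blank omits ABTS, and ascorbic acid is the positive control.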

[2] = Protection against bleomycin-induced damage in calf thymus type 1 DNA assessed as absorbance at 532 nm after 1 hr; set-up: concentration or dose not given beside the values
Procedure, shortened: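 Reaction mixture: calf thymus DNA 0.5 mg/mL, bleomycin sulfate 0.05 mg/mL, MgCl2 5 mM, […], sample at various concentrations; 37 °C for 1 h. Stopped with EDTA (0.1 M), then TBA (1% w/v) plus HCl (25% v/v), heated 80 °C 10 min. After centrifugation, DNA damage read as absorbance increase at 532 nm. L-ascorbic acid as positive control.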

Kidney = assay: Antioxidant activity in Sprague-Dawley rat kidney assessed as inhibition of lipid peroxidation; assay type: functional, tissue-based
[3] = Antioxidant activity in Sprague-Dawley rat erythrocytes assessed as peroxyl radical-induced hemolysis after 1 hr; assay type: functional, Erythrocyte
Brain = assay: Antioxidant activity in Sprague-Dawley rat brain assessed as inhibition of lipid peroxidation; assay type: functional, tissue-based
Mus musculus [4] = assay: Central analgesic activity in Swiss albino mouse assessed as thermal stimuli reaction time at 20 mg/kg, po after 30 mins by hot plate method; assay type: functional
Procedure, shortened: (§1)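 Swiss mice of both sexes (25–30 g), six per group, on a hot plate held at 53 ± 0.5 °C. Latency was timed to hind-paw licking or jumping, with a 60 s cut-off. It was measured before dosing, then at 15, 30, 60 and 90 min after an oral aqueous suspension at 20 mg/kg. Controls were untreated; oral diclofenac sodium 20 mg/kg was the reference.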

Mus musculus [5] = assay: Central analgesic activity in Swiss albino mouse assessed as thermal stimuli reaction time at 20 mg/kg, po after 60 mins by hot plate method; assay type: functional; procedure, shortened: as §1
Mus musculus [6] = assay: Peripheral analgesic activity in Swiss albino mouse assessed as protection against acetic acid-induced writhing response at 20 mg/kg, po administered 30 mins before acetic acid challenge measured after 2 hrs relative to control; assay type: functional
Mus musculus [7] = assay: Peripheral analgesic activity in Swiss albino mouse assessed as protection against acetic acid-induced writhing response at 20 mg/kg, po administered 30 mins before acetic acid challenge measured after 1 hr relative to control; assay type: functional
Mus musculus [8] = assay: Peripheral analgesic activity in Swiss albino mouse assessed as protection against acetic acid-induced writhing response at 20 mg/kg, po administered 30 mins before acetic acid challenge measured after 3 hrs relative to control; assay type: functional
Mus musculus [9] = assay: Peripheral analgesic activity in Swiss albino mouse assessed as protection against acetic acid-induced writhing response at 20 mg/kg, po administered 30 mins before acetic acid challenge measured after 30 mins relative to control; assay type: functional
Rattus norvegicus [10] = assay: Antiinflammatory activity in Sprague-Dawley rat assessed as protection against carrageenan-induced hind paw edema at 20 mg/kg, po administered 1 hr before carrageenan challenge measured after 2 hrs; assay type: functional
Procedure, shortened: (§2)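 Adult female albino rats (150–180 g), fasted 18 h, six per group. Aqueous suspension in distilled water given orally at 20 mg/kg 1 h before subplantar injection of 0.1 mL 1% w/v carrageenan into the left hind paw. Vehicle controls got 0.5 mL water; diclofenac sodium 20 mg/kg po was the reference. Paw volume was measured by mercury plethysmometer before injection and hourly for 4 h. Inhibition = (Ec−Et)/Ec, with edema = (Vt−V0)/V0.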

Rattus norvegicus [11] = assay: Antiinflammatory activity in Sprague-Dawley rat assessed as protection against carrageenan-induced hind paw edema at 20 mg/kg, po administered 1 hr before carrageenan challenge measured after 1 hr; assay type: functional; procedure, shortened: as §2
Mus musculus [12] = assay: Central analgesic activity in Swiss albino mouse assessed as thermal stimuli reaction time at 20 mg/kg, po after 90 mins by hot plate method; assay type: functional; procedure, shortened: as §1
Rattus norvegicus [13] = assay: Antiinflammatory activity in Sprague-Dawley rat assessed as protection against carrageenan-induced hind paw edema at 20 mg/kg, po administered 1 hr before carrageenan challenge measured after 3 hrs; assay type: functional; procedure, shortened: as §2

| Structure (SMILES) | inhibition [1] | Activity [2] | Activity (Kidney) | Activity [3] | Activity (Brain) | Activity (Mus musculus [4]) | Activity (Mus musculus [5]) | Activity (Mus musculus [6]) | Activity (Mus musculus [7]) | Activity (Mus musculus [8]) | Activity (Mus musculus [9]) | Activity (Rattus norvegicus [10]) | Activity (Rattus norvegicus [11]) | Activity (Mus musculus [12]) | Activity (Rattus norvegicus [13]) |
| --- | --- | --- | --- | --- | --- | --- | --- | --- | --- | --- | --- | --- | --- | --- | --- |
| CCn1c(SC)nc2nc3c(c(-c4ccc(Cl)cc4)c2c1=O)CCC/C3=C/c1ccc(Cl)cc1 | 37% | 0.021 | Active | 3.93% | Active |  |  |  |  |  |  |  |  |  |  |
| C/C(=N/NC(N)=S)c1sc2nc3nc4c(c(-c5ccc(Cl)cc5)c3c(=O)n2c1C)CCC/C4=C/c1ccc(Cl)cc1 | 63% | 0.065 | Active | 6.21% | Active |  |  |  |  |  |  |  |  |  |  |
| O=C1O[C@H]([C@@H](O)CO)C(O)=C1O |  | 0.02 |  |  |  |  |  |  |  |  |  |  |  |  |  |
| CSc1nc2nc3c(c(-c4ccc(Cl)cc4)c2c(=O)[nH]1)CCC/C3=C/c1ccc(Cl)cc1 | 33.3% |  | Active | 4.24% | Active | 8.42 min | 10.41 min | 55.5% | 52% | 37.6% | 50.4% | 56.2% | 50.1% | 10.67 min | 32.4% |
| CC(=O)c1sc2nc3nc4c(c(-c5ccc(Cl)cc5)c3c(=O)n2c1C)CCC/C4=C/c1ccc(Cl)cc1 | 40.7% |  | Active | 6.06% | Active | 7.54 min | 8.61 min | 53.1% | 49% | 38.4% | 43.5% | 44.2% | 46.7% | 12 min | 39.2% |
| Cc1c(C(=O)/C=C/c2ccccc2)sc2nc3nc4c(c(-c5ccc(Cl)cc5)c3c(=O)n12)CCC/C4=C/c1ccc(Cl)cc1 | 38.9% | 0.035 | Active | 4.54% | Active |  |  |  |  |  |  |  |  |  |  |
| O=c1c2c(-c3ccc(Cl)cc3)c3c(nc2nc2sc4c(n12)ONC4c1ccccc1)/C(=C\c1ccc(Cl)cc1)CCC3 (stereo not drawn) | 33.3% |  | Active | 9.39% | Active | 7.08 min | 9.52 min | 59.3% | 53% | 36.5% | 46.7% | 57.1% | 49.6% | 12.68 min | 34.8% |
| O=c1[nH]c(=S)[nH]c2c1C(c1ccccc1)C1=C(N2)/C(=C/c2ccccc2)CCC1 (stereo not drawn) | 81.5% | 0.025 | Active | 35.75% | Active | 9.42 min | 10.41 min | 69.2% | 65.1% | 50.1% | 61.2% | 53.2% | 49% | 11.67 min | 41% |
